Measured values from ChEMBL document CHEMBL1139166, “Synthesis and in vitro evaluation of tetrahydroisoquinolinyl benzamides as ligands for sigma receptors” (Bioorg Med Chem Lett, 2007).
pIC50, pKi: −log10 of the molar value.

Experiments:
[1] = molecular target: T1, Sigma non-opioid intracellular receptor 1 (Cavia porcellus, UniProt Q60492); experiment: Displacement of [3H](+)-pentazocine from sigma 1 receptor in guinea pig brain membrane; assay type: cell membranes
How it was run: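 Male guinea pig brain membranes (0.25 mg protein) were incubated with 1.0 nM [3H](+)-pentazocine in 50 mM Tris-HCl (pH 7.4, 25 °C) for 150 min at 37°C. Haloperidol (1.0 µM) defined nonspecific binding. Ten log-spaced test concentrations were used, in water with 0.1% HOAc/1.0% EtOH. Bound radioactivity was collected on PEI-soaked GF/B filters and counted by scintillation.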

Cavia porcellus = organism: Cavia porcellus; experiment: Selectivity for sigma 2 receptor over sigma 1 receptor in guinea pig brain membrane; assay type: cell membranes
How it was run: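 Selectivity is the ratio of sigma1 Ki to sigma2 Ki. Sigma1 Ki came from [3H](+)-pentazocine competition and sigma2 Ki from [3H]DTG competition with (+)-pentazocine mask, both in male guinea pig brain membranes.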

[2] = Displacement of [3H]DTG from sigma 2 receptor in guinea pig brain membrane; assay type: cell membranes, Cavia porcellus
How it was run: (§1)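 Male guinea pig brain membranes (0.25 mg protein) were incubated with 3.0 nM [3H]DTG plus 200 nM (+)-pentazocine as sigma1 mask. Buffer was 50 mM Tris-HCl, pH 8.0, and incubation was 120 min at 25 °C. DTG (100 µM) defined nonspecific binding. Ten log-spaced test concentrations were used. Filters were PEI-soaked GF/B, read by scintillation counting. Ki given as mean ± SEM, n = 3–5.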

[3] = Displacement of [3H]DTG from sigma 2 receptor in guinea pig brain membrane at pH 8.0 at 25 degC; assay type: cell membranes, Cavia porcellus; how it was run: as §1
[4] = molecular target: T1, Sigma non-opioid intracellular receptor 1; experiment: Displacement of [3H](+)-pentazocine from sigma 1 receptor in guinea pig brain membrane at pH 8.0 at 25 degC; assay type: cell membranes
How it was run: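 This alternative sigma1 regimen used guinea pig brain membranes with 3.0 nM [3H](+)-pentazocine in pH 8.0 buffer. Incubation was 120 min at 25 °C. Nonspecific binding was defined with 10 µM (+)-pentazocine. Bound ligand was separated by filtration and counted by scintillation.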

T1 sequence (Q60492 whole entry): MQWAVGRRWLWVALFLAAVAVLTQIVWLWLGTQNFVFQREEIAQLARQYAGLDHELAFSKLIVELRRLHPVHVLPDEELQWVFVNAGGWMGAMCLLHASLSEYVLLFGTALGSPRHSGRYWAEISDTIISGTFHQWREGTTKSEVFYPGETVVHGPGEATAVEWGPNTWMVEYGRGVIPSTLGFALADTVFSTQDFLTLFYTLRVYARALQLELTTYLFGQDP

Row | Structure (SMILES) | pKi [1] | Ratio Ki (Cavia porcellus) | pKi [2] | pIC50 [3] | pIC50 [4]
1 | COc1ccc(CCNCCCCNC(=O)c2cc(Br)cc(OC)c2OC)cc1OC | 6.06 | 0.2 | 5.34 |  | 
2 | COc1cc(Br)cc(C(=O)NCCCCN2CCc3cc4c(cc3C2)OCO4)c1OC | 7.09 | 4 | 7.68 |  | 
3 | COc1cc2c(cc1OC)CN(CCCCNC(=O)c1cc(Br)cc(OC)c1OC)CC2 |  |  | 8.57 | 8.52 | 5.72

More lines, now with the values ahead:

Row | pKi [1] | Ratio Ki (Cavia porcellus) | pKi [2] | pIC50 [3] | pIC50 [4] | Structure (SMILES)
4 | 6.47 | 16 | 7.66 |  |  | COc1cc(Br)cc(C(=O)NCCCCN2CCc3cc4c(cc3C2)OCCO4)c1OC
5 | 5.84 | 44 | 7.49 |  |  | COc1cc(Br)cc(C(=O)NCCCCN2CCc3cc4c(cc3C2)OCCCO4)c1OC
